Experimental data taken from ChEMBL document CHEMBL3627660, “Tetrafluorophenoxymethyl ketone cruzain inhibitors with improved pharmacokinetic properties as therapeutic leads for Chagas' disease” (Bioorg Med Chem Lett, 2015).

Assays:
Trypanosoma cruzi = assay: Antitrypanosomal activity against Trypanosoma cruzi infected in C2C12 cells after 72 hrs by DAPI staining; type: functional, organism-based; details: C2C12, 72 h
Cruzipain = Cruzipain (Trypanosoma cruzi, UniProt P25779); assay: Inhibition of Trypanosoma cruzi recombinant cruzain using Z-FR-AMC as substrate after 5 mins by fluorescence assay
MDCK = assay: Apparent permeability from apical to basolateral side in MDCK cells assessed as per 10^-6 cells; type: ADME, cell-based, Canis lupus familiaris; details: dog
Cytochrome P450 3A4 = Cytochrome P450 3A4 (Homo sapiens, UniProt P08684); assay: Inhibition of CYP3A4 (unknown origin); type: ADME
[1] = Cmax in mouse at 40 mg/kg, po; type: ADME, organism-based; design: dose 40 mg/kg, route oral; details: in vivo
Outline: (§1)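 In vivo mouse pharmacokinetic study with two arms, intravenous at 10 mg/kg and oral at 40 mg/kg. Exposure parameters derived were AUC, T1/2, CL, Vss and oral bioavailability (F%).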

[2] = Clearance in mouse at 10 mg/kg, iv; type: ADME, organism-based; details: in vivo
Outline: (§2)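 Mouse PK study with two dosing arms: 40 mg/kg orally and 10 mg/kg intravenously. The parameters derived were AUC, T1/2, CL, Vss and F%.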

[3] = AUC in mouse at 10 mg/kg, iv; type: ADME, organism-based; details: in vivo
[4] = Volume of distribution at steady state in mouse at 10 mg/kg, iv; type: ADME, organism-based; details: in vivo, read-out: Vdss; outline: as §2
Mus musculus = assay: Oral bioavailability in mouse at 40 mg/kg; type: ADME, organism-based; details: in vivo; outline: as §2
[5] = Half life in mouse at 40 mg/kg, po; type: ADME, organism-based; details: in vivo; outline: as §2
[6] = AUC in mouse at 40 mg/kg, po; type: ADME, organism-based; details: in vivo
[7] = Half life in mouse at 10 mg/kg, iv; type: ADME, organism-based; details: in vivo; outline: as §2
[8] = Cmax in mouse at 10 mg/kg, iv; type: ADME, organism-based; design: dose 10 mg/kg, route intravenous; details: in vivo; outline: as §1
[9] = Half life in mice after oral dosing; details: in vivo

Sequence of Cytochrome P450 3A4 (P08684 whole entry): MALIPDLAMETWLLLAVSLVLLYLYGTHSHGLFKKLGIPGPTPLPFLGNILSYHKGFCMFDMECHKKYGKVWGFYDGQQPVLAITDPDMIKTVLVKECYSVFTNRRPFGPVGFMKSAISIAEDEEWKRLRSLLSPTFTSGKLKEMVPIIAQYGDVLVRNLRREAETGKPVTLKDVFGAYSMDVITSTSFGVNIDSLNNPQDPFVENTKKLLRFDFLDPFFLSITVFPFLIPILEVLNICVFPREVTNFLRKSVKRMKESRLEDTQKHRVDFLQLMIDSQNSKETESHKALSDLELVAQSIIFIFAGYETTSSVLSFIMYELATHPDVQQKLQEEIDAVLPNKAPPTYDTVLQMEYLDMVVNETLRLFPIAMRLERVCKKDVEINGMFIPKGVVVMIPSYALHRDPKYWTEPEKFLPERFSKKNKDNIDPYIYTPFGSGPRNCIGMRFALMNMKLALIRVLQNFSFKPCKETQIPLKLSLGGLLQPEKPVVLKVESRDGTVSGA
Sequence of Cruzipain (P25779 whole entry): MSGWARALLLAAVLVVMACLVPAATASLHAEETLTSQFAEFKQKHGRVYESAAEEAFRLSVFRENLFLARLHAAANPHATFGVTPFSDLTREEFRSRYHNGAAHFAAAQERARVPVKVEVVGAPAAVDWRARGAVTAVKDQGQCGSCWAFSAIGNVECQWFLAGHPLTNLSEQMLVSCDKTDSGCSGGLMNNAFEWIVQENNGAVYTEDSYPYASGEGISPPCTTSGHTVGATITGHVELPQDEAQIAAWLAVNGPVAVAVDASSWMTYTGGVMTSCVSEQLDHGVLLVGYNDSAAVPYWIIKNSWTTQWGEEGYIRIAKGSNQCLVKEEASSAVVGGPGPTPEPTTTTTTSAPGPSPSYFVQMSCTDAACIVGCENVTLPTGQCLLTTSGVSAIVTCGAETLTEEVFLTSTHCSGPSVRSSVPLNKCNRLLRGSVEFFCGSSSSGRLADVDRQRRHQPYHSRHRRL

SMILES | IC50 (Trypanosoma cruzi) | IC50 (Cruzipain) | Papp (MDCK) | IC50 (Cytochrome P450 3A4) | other results
C[C@@](NCc1ccc2occc2c1)(c1cn(C(CCS(C)(=O)=O)C(=O)COc2c(F)c(F)cc(F)c2F)nn1)C1CCCC1 (some centres undefined) | 5 nM | 790 nM | – | – | –
CCCCC(C(=O)COc1c(F)c(F)cc(F)c1F)n1cc([C@@](C)(NC(=O)c2ccc3ncccc3c2)C(C)C)nn1 (some centres undefined) | 700 nM | 1350 nM | – | – | –
CC(C)[C@](C)(NCc1ccc2ncccc2c1)c1cn(C(CCS(C)(=O)=O)C(=O)COc2c(F)c(F)cc(F)c2F)nn1 (some centres undefined) | 380 nM | 560 nM | 3.49 ×10⁻⁶ cm/s | 1200 nM | –
COCCC(C(=O)COc1c(F)c(F)cc(F)c1F)n1cc([C@@](C)(NCc2ccc3ncccc3c2)C(C)C)nn1 (some centres undefined) | 2 nM | 340 nM | – | – | –
CCCCC(C(=O)COc1c(F)c(F)cc(F)c1F)n1cc([C@@](C)(NCc2ccncc2)C(C)C)nn1 (some centres undefined) | 143 nM | 1100 nM | – | – | –
CCCCC(C(=O)COc1c(F)c(F)cc(F)c1F)n1cc([C@@](C)(NC(=O)c2ccncc2)C(C)C)nn1 (some centres undefined) | 1600 nM | 23000 nM | – | – | –
CCCCC(C(=O)COc1c(F)c(F)cc(F)c1F)n1cc([C@@](C)(NCc2ccc3ncsc3c2)C(C)C)nn1 (some centres undefined) | 2 nM | 37 nM | 2.26 ×10⁻⁶ cm/s | 300 nM | Cmax [1]: 1230 ng/mL; clearance [2]: 16.6 mL/min/kg; AUC [3]: 9610 ng·h/mL; Vd [4]: 6.5 L/kg; F (Mus musculus): 19.1%; half-life [5]: 3.41 h; AUC [6]: 6570 ng·h/mL; half-life [7]: 5.67 h
CCCCC(C(=O)COc1c(F)c(F)cc(F)c1F)n1cc([C@@](C)(NC(=O)c2ccc3ncsc3c2)C(C)C)nn1 (some centres undefined) | 650 nM | 3590 nM | – | – | –
CC(C)[C@](C)(NCc1ccc2ncsc2c1)c1cn(C(CCS(C)(=O)=O)C(=O)COc2c(F)c(F)cc(F)c2F)nn1 (some centres undefined) | 12 nM | 125 nM | – | – | –
COCCC(C(=O)COc1c(F)c(F)cc(F)c1F)n1cc([C@@](C)(NCc2ccc3ncsc3c2)C(C)C)nn1 (some centres undefined) | 44 nM | 63 nM | – | – | –
CCCCC(C(=O)COc1c(F)c(F)cc(F)c1F)n1cc([C@@](C)(NCc2ccc3ncsc3c2)C2CCCC2)nn1 (some centres undefined) | 3 nM | 5 nM | – | – | –
C[C@@](NCc1ccc2ncsc2c1)(c1cn(C(CCS(C)(=O)=O)C(=O)COc2c(F)c(F)cc(F)c2F)nn1)C1CCCC1 (some centres undefined) | 10 nM | 25 nM | 6.8 ×10⁻⁶ cm/s | 200 nM | –
COCCC(C(=O)COc1c(F)c(F)cc(F)c1F)n1cc([C@@](C)(NCc2ccc3ncsc3c2)C2CCCC2)nn1 (some centres undefined) | 7 nM | 124 nM | – | – | –
CC(C)[C@](C)(NCc1ccc2occc2c1)c1cn(C(CCS(C)(=O)=O)C(=O)COc2c(F)c(F)cc(F)c2F)nn1 (some centres undefined) | 3 nM | 880 nM | – | – | –
CCCCC(C(=O)COc1c(F)c(F)cc(F)c1F)n1cc([C@@](C)(NCc2ccn3nccc3n2)C(C)C)nn1 (some centres undefined) | 8 nM | 75 nM | 15.1 ×10⁻⁶ cm/s | 314 nM | –
CCCCC(C(=O)COc1c(F)c(F)cc(F)c1F)n1cc([C@@](C)(NCc2ccn3nccc3n2)C2CCCC2)nn1 (some centres undefined) | – | 3 nM | 2.9 ×10⁻⁶ cm/s | 263 nM | clearance [2]: 30.7 mL/min/kg; AUC [3]: 5370 ng·h/mL; Vd [4]: 4.19 L/kg; F (Mus musculus): 37%; half-life [5]: 2.32 h; AUC [6]: 8110 ng·h/mL; half-life [7]: 3.04 h
CC(C)[C@](C)(NCc1ccn2nccc2n1)c1cn(C(CCS(C)(=O)=O)C(=O)COc2c(F)c(F)cc(F)c2F)nn1 (some centres undefined) | 2340 nM | 467 nM | – | – | –
COCCC(C(=O)COc1c(F)c(F)cc(F)c1F)n1cc([C@@](C)(NCc2ccn3nccc3n2)C2CCCC2)nn1 (some centres undefined) | 20 nM | 2820 nM | – | – | –
CCCCC(C(=O)COc1c(F)c(F)cc(F)c1F)n1cc([C@@](C)(NCc2ccc3ncccc3c2)C2CCCC2)nn1 (some centres undefined) | 15 nM | 27 nM | 0.48 ×10⁻⁶ cm/s | 260 nM | clearance [2]: 19 mL/min/kg; AUC [3]: 8710 ng·h/mL; Vd [4]: 5.4 L/kg; F (Mus musculus): 23%; half-life [5]: 3 h; AUC [6]: 8100 ng·h/mL; half-life [7]: 4.2 h
CCCCC(C(=O)COc1c(F)c(F)cc(F)c1F)n1cc([C@@](C)(NCc2ccc3ncccc3c2)C(C)C)nn1 (some centres undefined) | 22 nM | – | 3.02 ×10⁻⁶ cm/s | 3800 nM | Cmax [8]: 4130 ng/mL; Cmax [1]: 833 ng/mL; clearance [2]: 36.2 mL/min/kg; AUC [3]: 4670 ng·h/mL; Vd [4]: 4.2 L/kg; F (Mus musculus): 21%; half-life [5]: 3.34 h; AUC [6]: 3860 ng·h/mL; half-life [7]: 2.95 h; half-life [9]: 3.3 h
